Experiment [1] deals with Protein farnesyltransferase (Bos taurus, UniProt P29702+P49355). Put plainly: In vitro inhibition of farnesyltransferase from bovine brain.
Experiment [2] has as its system NIH3T3. Put plainly: (§1) Inhibition of Ha-Ras processing in NIH3T3 Ras transformed cells. In kind it is functional, cell-based, Homo sapiens. The note with it: Mus musculus. The gist of the method:
(§2)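 Subconfluent Ras-transformed NIH3T3 cells dosed with compounds; lysates boiled 5 min in Laemmli buffer, resolved on 15% Tris-glycine gel, blotted to nitrocellulose, probed with anti-Ras antibody Y13-238; bands by ECL, quantified by densitometry. Single determinations unless limits given; assay reliability ±50-100%.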

The test system of experiment [3] is NIH3T3. Described as §1. Conditions: Mus musculus, read-out: ED50 (the source's name). In kind it is functional, Homo sapiens. The gist of the method: as §2

Structures are written as SMILES.

A word on the IC50: it is the concentration at which inhibition is half-maximal. Higher therefore signals weaker potency.

`COc1ccc(-c2cc(COc3cccnc3)ccc2C(=O)N[C@@H](CCSC)C(=O)O)cc1` displayed an IC50 in experiment [1] of 0.23 µM.

With `CSCC[C@H](NC(=O)c1ccc(COc2cccnc2)cc1-c1ccccc1)C(=O)O`, in experiment [1], the IC50 amounted to 0.0043 µM. This compound came in with an EC50 with NIH3T3 [2] of 5 µM.

On to `NC(=O)CC[C@H](NC(=O)c1ccc(COc2cccnc2)cc1-c1ccccc1)C(=O)O`, for which, in experiment [1], the IC50 was determined as 0.048 µM.

The compound `CSCC[C@H](NC(=O)c1ccc(COc2cccnc2)cc1-c1cccc(C)c1)C(=O)O` displayed an IC50 in experiment [1] of 0.0054 µM. The same measure, in the same setting: the result for `CSCC[C@H](NC(=O)c1ccc(NC(=O)c2ccncc2)cc1-c1ccccc1)C(=O)O` reads over 1 µM. The same measure, in the same setting: then `CCCC[C@H](NC(=O)c1ccc(COc2cccnc2)cc1-c1ccccc1)C(=O)O`, with over 1 µM. Same read-out and setting: then `CSC[C@H](NC(=O)c1ccc(COc2cccnc2)cc1-c1ccccc1)C(=O)O`, with over 1 µM; and `CSCC[C@H](NC(=O)c1ccc(NC(=O)c2ccccn2)cc1-c1ccccc1)C(=O)O`, with over 1 µM. `CSCC[C@H](NC(=O)c1ccc(NCc2cccnc2)cc1-c1ccccc1)C(=O)O`: the IC50 in experiment [1] was 0.02 µM. The same compound displayed an EC50 with NIH3T3 [2] of 40 µM. In experiment [1], `CSCC[C@H](NC(=O)c1ccc(CSc2cccnc2)cc1-c1ccccc1)C(=O)O` registered an IC50 of 0.01 µM. In the experiment on NIH3T3 [2], this compound came in with an EC50 of 10 µM.

As to `CSCC[C@H](NC(=O)c1ccc(COc2cccnc2)cc1-c1ccccc1Cl)C(=O)O`, the IC50 in experiment [1] amounted to 0.00061 µM. Also, the EC50 in the experiment with NIH3T3 [2] came out at 0.4 µM. For `CSCC[C@H](NC(=O)c1ccc(COc2cccnc2)cc1-c1ccccc1C(F)(F)F)C(=O)O` the same measures were 0.0005 µM and 0.3 µM. As to `CSCC[C@@H](NC(=O)c1ccc(CNc2cccnc2)cc1-c1ccccc1)C(=O)O`, in experiment [1], half-maximal inhibition (IC50) required 0.14 µM. Same read-out and setting: then `COc1cccc(-c2cc(COc3cccnc3)ccc2C(=O)N[C@@H](CCSC)C(=O)O)c1`, with 0.012 µM. `CSCC[C@H](NC(=O)c1ccc(CNc2cccnc2)cc1-c1ccccc1)C(=O)O` gave a half-inhibitory concentration (IC50) in experiment [1] of 0.0068 µM. The EC50 with NIH3T3 [2] was found to be 10 µM. Taken in the same sequence, the figures for `CSCC[C@H](NC(=O)c1ccc(NC(=O)c2cccnc2)cc1-c1ccccc1)C(=O)O` were 0.07 µM and 50 µM. Compound `CSCC[C@H](NC(=O)c1ccc(NCc2cccnc2)cc1-c1ccccc1C)C(=O)O` showed an IC50 in experiment [1] of 0.0015 µM. In experiment [1], `COc1ccccc1-c1cc(COc2cccnc2)ccc1C(=O)N[C@@H](CCSC)C(=O)O` registered an IC50 of 0.0033 µM. This compound had an EC50 in the experiment with NIH3T3 [2] of 10 µM. In turn, `CSCC[C@H](NC(=O)c1ccc(NC(=O)c2cccnc2)cc1-c1ccccc1C)C(=O)O` came in with a 50% inhibitory concentration (IC50) in experiment [1] of 0.0016 µM. On to `CS(=O)(=O)CC[C@H](NC(=O)c1ccc(CNc2cccnc2)cc1-c1ccccc1)C(=O)O`, for which the IC50 in experiment [1] worked out at 0.017 µM. In addition, the EC50 in the experiment on NIH3T3 [3] came to 100 µM. Regarding `COC(=O)[C@H](CCSC)NC(=O)c1ccc(NC[C@@H](N)CS)cc1-c1ccccc1`, in the experiment with NIH3T3 [3], the EC50 was 0.2 µM. In the case of `CSCC[C@H](NC(=O)c1ccc(COc2cccnc2)cc1-c1ccccc1C)C(=O)O`, half-maximal inhibition in experiment [1] (IC50) was put at 0.0004 µM. The EC50 in the experiment with NIH3T3 [2] stood at 0.35 µM. Turning to `CSCC[C@H](NC(=O)c1ccc(OCc2cccnc2)cc1-c1ccccc1)C(=O)O`, the IC50 in experiment [1] worked out at 0.0066 µM. In experiment [1], `CCc1ccccc1-c1cc(COc2cccnc2)ccc1C(=O)N[C@@H](CCSC)C(=O)O` came in with a half-inhibitory concentration (IC50) of 0.00035 µM. Besides, the EC50 in the experiment on NIH3T3 [2] is under 0.1 µM. The compound `CSCC[C@@H](C(=O)O)N(C)C(=O)c1ccc(CNc2cccnc2)cc1-c1ccccc1` came in with an IC50 in experiment [1] of 0.16 µM. In the experiment on NIH3T3 [3], the EC50 worked out at 100 µM.

`COCC[C@H](NC(=O)c1ccc(COc2cccnc2)cc1-c1ccccc1)C(=O)O` registered an IC50 in experiment [1] of 1 µM. Same read-out and setting: then `CSCC[C@H](NC(=O)c1ccc(CSc2cccnc2)cc1-c1ccccc1C)C(=O)O`, with 0.00069 µM; and `CSCC[C@H](NC(=O)c1ccc(CS(=O)(=O)c2cccnc2)cc1-c1ccccc1)C(=O)O`, with 0.55 µM. As to `CSCC[C@H](NC(=O)c1ccc(NC[C@@H](N)CS)cc1-c1ccccc1)C(=O)O`, the EC50 in the experiment with NIH3T3 [3] is 1 µM.

In the case of `CSCC[C@H](NC(=O)c1ccc(COc2cccnc2)cc1-c1ccc(C)cc1)C(=O)O`, inhibition in experiment [1] was half-maximal at 0.36 µM (IC50).

(Values after ChEMBL document CHEMBL1131157, “Potent and selective non-cysteine-containing inhibitors of protein farnesyltransferase” (J Med Chem, 1998).)
